Screening results deposited in PubChem by several laboratories.
The list is not random: actives were taken first. Their share in the collection is about 4.8%.
GPR7 antag: antagonists of human GPR7 (neuropeptides B/W receptor 1); GPR7-expressing cells, fluorescence antagonist assay; inhibition, % at 4.4 µM; P48145; 290,000 compounds, 1.1% hits; in the data active means inhibition above about 16%, passing the limit was not always enough;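 further: cells stimulated with the agonist NPW; 0% = agonist with vehicle and 100% = vehicle without agonist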
Target sequence (P48145 whole entry, looked up): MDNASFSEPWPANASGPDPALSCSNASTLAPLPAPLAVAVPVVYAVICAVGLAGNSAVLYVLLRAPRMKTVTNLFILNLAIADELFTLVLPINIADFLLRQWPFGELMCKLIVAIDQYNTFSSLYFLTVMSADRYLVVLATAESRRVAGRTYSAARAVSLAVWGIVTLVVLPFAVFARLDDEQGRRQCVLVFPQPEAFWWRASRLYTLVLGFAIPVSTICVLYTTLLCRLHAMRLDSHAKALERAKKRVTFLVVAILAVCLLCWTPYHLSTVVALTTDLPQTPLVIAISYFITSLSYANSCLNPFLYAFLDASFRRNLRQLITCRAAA
Jurkat NFkB inh: lowers PMA/ionomycin-induced NF-kB signal in Jurkat cells | inhibition, % at 4 µM | 330,000 compounds, 0.53% hits | PMA/ionomycin-induced NF-kB luciferase reporter, luminescence; in the data active means inhibition above about 50%
HSF1 inh: HSF1 inhibition | 300,000 compounds, 0.77% hits | NIH3T3-HGL HSE-luciferase, MG132-induced, luminescence 8 h; hits give low values | activity change, negative = inhibition, % at 7.5 µM (by protocol);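 active means more than half of replicate wells show activity change below -50%, luminescence cut by over half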;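 further: luciferase reports HSF-1 transcriptional activity via heat shock element; 0% = median of DMSO wells and -100% = zero luminescence signal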
T cruzi inh: blocks replication of Trypanosoma cruzi; T. cruzi beta-gal in NIH3T3, luminescence, 90 h; inhibition, % (no concentration beside the values); 300,000 compounds, 1.4% hits; AID 1885;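 active means mean inhibition across valid replicates above about 55%, limit read from the data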;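 further: signal also drops with host cell toxicity which is not excluded here; 0% = plate median of DMSO wells and 100% = zero luminescence signal; higher percent means less beta-gal luminescence so fewer parasites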
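System: Mouse NIH/3T3 fibroblasts infected with β-gal-expressing T. cruzi Tulahuen C4 | Quantity: NIH/3T3 cells, 5,000 per well | Reagent: 5000 reporter trypomastigotes per well | Dosing: Compound pinned at 50 nL/well, DMSO | Schedule: 3 h host attachment, then at least 90 h co-culture | Detection: GalScreen luminescence, 60 min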
HSF-1 act: increases HSF-1 driven luciferase reporter signal; NIH3T3-HGL HSF-1 luciferase reporter, MG132, 8 h; 100% = twice DMSO control signal; 300,000 compounds, 1.7% hits; AID 504408; activation, % at 9 µM;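 active means mean replicate activation of at least 50% with a set share of replicates each reaching 50%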;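 further: 0% = median of the neutral control wells and 100% = twice that signal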
697 NFkB inh: inhibitors of the PMA/ionomycin-induced NF-kB reporter in 697 B cells | 330,000 compounds, 0.33% hits | inhibition, % at 4 µM | 697 B-cell NF-kB luciferase reporter, 16 h | AID 435022; in the data active means inhibition above about 35%
An asterisk follows results filed as active; . = no result given.

SMILES | GPR7 antag | Jurkat NFkB inh | HSF1 inh | T cruzi inh | HSF-1 act | 697 NFkB inh
CCOC(=O)N/N=C\c1ccc(C)s1 | 3 | 1 | -79* | -9 | -81 | 3
CCCC(C(=O)NC1CCCC1)N(Cc1ccccc1)C(=O)c1snc(C(N)=O)c1N (stereo not given) | -4 | 0 | 4 | 0 | -4 | 9
O=C(Nc1ccccc1)c1ccc(Nc2c([N+](=O)[O-])cc([N+](=O)[O-])c3ccccc23)cc1 | -14 | 10 | 8 | 66* | 14 | -5
Cc1[nH]c2ccccc2c1C(=O)COc1ccccc1F | 13 | -17 | 15 | -5 | 21 | -11
O=[N+]([O-])c1ccc(COc2cccc3cccnc23)cc1 | -6 | -48 | 24 | 0 | 59* | -40
COc1cccc(CN(Cc2ccco2)C(c2ccc(F)cc2)c2nnnn2C(C)(C)C)c1 (stereo not given) | 12 | -5 | -9 | 34 | -11 | -14
COc1ccccc1N1CCN(C(=O)COc2cc(C)cc(C)c2)CC1 | 9 | -17 | 1 | 2 | -1 | 3
CCOC(=O)N1CCN(C(=O)c2cc(-c3ccc(OCC)cc3)nc3ccccc23)CC1 | -11 | 36 | 34 | -17 | 79* | -174
CCN(CC)CC(=O)N1c2ccccc2CCc2ccc(NC(=O)c3cc(OC)c(OC)c(OC)c3)cc21 | -9 | -29 | 7 | 31 | 17 | -6
COc1ccc(/C=C2\CCC(C3CCCC3)C2=O)c(OC)c1OC (stereo not given) | 10 | -13 | -7 | 9 | 5 | -4
Cc1cccc(N/N=C/c2ccc(O)c(O)c2O)c1 | -2 | 10 | 4 | 1 | -7 | -11
COc1ccc(CN2C(=O)C(Cc3ccccc3)Nc3ncnc(N4CCc5ccccc5C4)c32)cc1 (stereo not given) | . | 3 | 48 | 37 | 71* | 0
COc1ccc(C=O)cc1CN1CCCN(Cc2ccc(Cl)cc2)S1(=O)=O | 12 | 4 | -80* | 13 | -84 | 2
O=C(Nc1ccncc1)c1ccc(F)cc1 | -5 | -3 | -5 | 1 | -3 | 8
COc1ccc2c(c1)c(CC(=O)Nc1nnc(C3CC3)s1)c(C)n2C(=O)c1ccc(Cl)cc1 | -11 | 18 | -43 | 57* | -55 | 18
O=C(N/N=C/C(Br)=C/c1ccccc1)C1CC1 | -1 | -30 | 47 | -9 | 47 | -9
O=S(=O)(Nc1ccccc1O)c1cccc2cccnc12 | 4 | -7 | 36 | -10 | 78* | -9
CCN1CCN(S(=O)(=O)c2ccc(OC)cc2)CC1 | -16 | -2 | -4 | -2 | -7 | -10
Cc1ccc(C(=O)Cn2nnc3ccccc32)cc1C | 1 | -102 | 30 | -5 | 58* | -172
COc1ccc2c(C)cc(SCC(=O)NCCN3C(=O)CSC3=O)nc2c1 | -2 | 3 | -5 | 2 | -8 | -3
CCOC(=O)c1c(C)[nH]c(C)c1S(=O)(=O)N1CCCCC1 | 4 | 11 | 25 | -6 | 57* | -10
COC(=O)c1sccc1NC(=O)Nc1ccc(C)c(C)c1 | -14 | -4 | . | . | . | -159
Oc1ccc(N=Nc2n[nH]c(-c3ccc(Br)cc3)n2)cc1 | -12 | . | -3 | 24 | -10 | .
COCCOC(=O)c1[nH]c2c(c1C)C(=O)CC(c1ccccc1)C2 (stereo not given) | 14 | 46 | -20 | 4 | -35 | -16
CN1CCC(N(C)S(=O)(=O)c2ccc(NC(=O)COc3cccc(Cl)c3)cc2)CC1 | . | 3 | -2 | 56* | 0 | -22
SMILES | GPR7 antag | Jurkat NFkB inh | HSF1 inh | T cruzi inh | HSF-1 act | 697 NFkB inh
Cc1cc(Nc2ccc(Cl)cc2)nc(-c2ccccc2O)n1 | 0 | -12 | -3 | 37 | -9 | 9
COc1cccc(NC(=O)Cn2c(=O)oc3cc(S(=O)(=O)N4CCCC4)ccc32)c1 | -8 | 7 | -56* | -7 | -68 | 10
CC1CCN(CCCNc2cc(NCCO)c([N+](=O)[O-])c3nonc23)CC1 | -7 | 7 | -4 | 4 | 9 | 24
COc1ccc(/C=N/NC(=O)CN(C)S(=O)(=O)c2ccc(NC(C)=O)cc2)cc1 | -4 | -4 | -60* | -11 | -67 | 10
COc1cccc(/C=C2\SC(=S)N(CCCC(=O)N3CCCCC3)C2=O)c1 | -7 | 16 | 23 | -5 | 55* | 20
CC(=O)NCCCOc1ccc([N+](=O)[O-])cc1Cl | 12 | -16 | 10 | 1 | 56* | 0
Cc1cc(C)n2nc(C(=O)N3CCCC(Nc4ccc(F)c(F)c4)C3)cc2n1 (stereo not given) | -12 | 13 | -3 | -8 | -6 | 13
O=C(c1ccc2c(=O)n3c(nc2c1)CCCCC3)N1CCN(C(c2ccccc2)c2ccccc2)CC1 | -22 | -12 | 23 | 33 | 62* | -33
COc1ccc(N2CCN(C(CNS(=O)(=O)c3cc(F)ccc3F)c3cccnc3)CC2)cc1 (stereo not given) | -1 | 2 | 3 | 70* | 23 | 11
O=C1C=C(c2ccccc2)CC(/C=C/c2ccccc2)C1 (stereo not given) | 3 | 10 | 70 | 19 | 98* | -26
Cc1ccc(Sc2cc(C(=O)NCCCN(C)C)c3ccccc3n2)cc1 | 0 | -20 | -5 | 56* | 13 | 5
C/C(=N\NC(=O)CCc1ccc(S(=O)(=O)N2CCOCC2)cc1)c1ccc(Br)cc1 | 0 | 3 | 23 | 25 | 61* | 18
CN(C)CCN(C(=O)c1ccc(S(=O)(=O)N2CCCC2)cc1)c1nc2ccc(Br)cc2s1 | 1 | -22 | 1 | 57* | -6 | 3
CCc1nnc(SCC(=O)Nc2nc(C)c(C(=O)N(C)C)s2)n1CC | 0 | -4 | -6 | -2 | 12 | -1
CCOC(=O)c1c(C)[nH]c(C(C)=NNC(=O)Cn2nc(C)cc2C)c1C | . | 3 | . | . | . | 5
C/C(=N\NC(=O)c1cccc(N/N=C(\C)c2ccco2)c1)c1ccco1 | -7 | . | 12 | -7 | 30 | .
COc1cccc(C(C[N+](=O)[O-])c2c(C)[nH]n(-c3ccccc3)c2=O)c1 (stereo not given) | 10 | 3 | 214 | -2 | 278* | 4
CC(C)CC(c1nnnn1C(C)(C)C)N1CCN(C2CCCC2)CC1 (stereo not given) | 18* | -12 | 1 | 5 | 1 | 0
Cn1c(CCNC(=O)c2ccc(Cl)cc2)n[nH]c1=S | -6 | -17 | -9 | -8 | -4 | 3
COc1ccc(-c2nc(-c3cccc(C)c3)no2)cc1OC | -5 | -92 | 19 | -3 | 47 | -86
COc1ccc(OC)c(N(/C(N)=N/c2nc(C)cc(C)n2)S(=O)(=O)c2ccc(NC(C)=O)cc2)c1 | 0 | -6 | -7 | -5 | 7 | -19
CC(=O)NCCc1nc2cc(NC(=O)c3cccc([N+](=O)[O-])c3)ccc2n1C | -14 | -66 | 5 | -3 | -7 | -22
O=C(N/N=C/c1c(O)ccc2ccccc12)c1cccnc1 | 23 | 13 | -3 | 66* | 11 | -1
